Caspase activation data for 43 compounds are collected here from PubChem BioAssay AID2465 (Broad Institute, 2010).

Out of some 24,000 compounds screened, fewer than 10 were called active. No stated cut-off is given here; in the data, active means caspase activation above about 5.9%; inconclusive means no clear call, values can overlap the other calls; inactive means below about 2.2%. Only a sample is shown.

A short description of the experiment: Bcl2-A1 antagonists releasing BIM, apoptosis – cell-based, luminescence, HTS, two replicates, primary screen (AID 2465). The following applies: MEF A1-2A-BIM cells, caspase-Glo luminescence, 3 h; stronger effect = higher value; percent of clofoctol response, DMSO zero; concentration not given here. A digest of the protocol:
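Test system – A1-2A-BIM-expressing MEF cells · Input – 2500 cells/well · Medium – RPMI-1640 growth medium with 10% FBS · Compound dosing – 50 nL pinned compound · Timing – 3 h compound exposure at 37 °C · Technique – Caspase-Glo luminescence (DEVD substrate) · Evaluation – Caspase-3/7 activity from luminescence increase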
On to `COC(=O)CCCCCCC(=O)N/N=C/c1cccs1`, for which the caspase activation was 0.382% (inactive). The value for `C[C@H](CO)N1C[C@H](C)[C@H](CN(C)C(=O)Nc2cccc3ccccc23)OCCCC[C@H](C)Oc2ccc(NC(=O)Nc3ccc4c(c3)OCO4)cc2C1=O` was 0.835% (inactive); that for `Cc1noc(C)c1S(=O)(=O)Nc1ccc2c(c1)C(=O)N([C@@H](C)CO)C[C@H](C)[C@H](CN(C)CC1CCCCC1)OCCCC[C@H](C)O2` was -0.748% (inactive); that for `C[C@@H]1CN([C@@H](C)CO)C(=O)c2cc(NS(=O)(=O)c3cccs3)ccc2O[C@@H](C)CCCCO[C@@H]1CN(C)C(=O)NC1CCCCC1` was -0.476% (inactive). The value for `Cc1ccc(S(=O)(=O)N(C)C[C@H]2Oc3c(NC(=O)c4ccc(-c5nccs5)cc4)cccc3C(=O)N([C@H](C)CO)C[C@H]2C)cc1` was -0.882% (inactive); that for `Cc1ccc(S(=O)(=O)N(C)C[C@H]2OCCCC[C@@H](C)Oc3ccc(NC(=O)NC4CCCCC4)cc3C(=O)N([C@H](C)CO)C[C@@H]2C)cc1` was -0.124% (inactive). The value for `C[C@@H]1CN([C@H](C)CO)C(=O)c2cc(NC(=O)Nc3ccc(F)cc3)ccc2O[C@@H]1CN(C)Cc1ccc(Cl)c(Cl)c1` was 0.0143% (inactive); that for `C[C@H]1CN([C@@H](C)CO)C(=O)c2cccc(NS(=O)(=O)c3cccs3)c2O[C@H]1CN(C)Cc1ccc(C(=O)Nc2ccccc2N)cc1` was -0.485% (inactive). As to `C[C@@H]1CN([C@H](C)CO)C(=O)Cc2cc(NC(=O)Nc3ccc4c(c3)OCO4)ccc2O[C@@H]1CN(C)Cc1ccc(C(=O)Nc2ccccc2N)cc1`, the caspase activation was -1.67% (inactive). The value for `O=C(CCCCCC(=O)N/N=C/c1ccc[nH]1)NO` was -0.622% (inactive); that for `C[C@@H]1CCCCO[C@@H](CN(C)Cc2ccc3c(c2)OCO3)[C@@H](C)CN([C@@H](C)CO)C(=O)c2cc(NC(=O)C3CCCCC3)ccc2O1` was 1.06% (inactive). In the case of `Cc1noc(C)c1NC(=O)N(C)C[C@@H]1OCCCC[C@H](C)Oc2ccc(NC(=O)NC3CCCCC3)cc2C(=O)N([C@H](C)CO)C[C@H]1C`, the caspase activation was -1.23% (inactive). The value for `Cc1noc(C)c1S(=O)(=O)N(C)C[C@H]1OCCCC[C@@H](C)Oc2ccc(NC(=O)c3ccccc3)cc2C(=O)N([C@@H](C)CO)C[C@H]1C` was 0.679% (inactive); that for `C[C@@H]1CCCCO[C@@H](CN(C)Cc2ccncc2)[C@H](C)CN([C@H](C)CO)C(=O)c2cc(NC(=O)NC3CCCCC3)ccc2O1` was 0.887% (inactive); that for `C[C@@H]1CCCCO[C@@H](CN(C)C(=O)C2CCCCC2)[C@H](C)CN([C@H](C)CO)C(=O)c2cc(NC(=O)c3ccccc3)ccc2O1` was -0.0371% (inactive). The value for `CNC[C@@H]1Oc2ccc(NC(=O)C3CCCCC3)cc2CC(=O)N([C@@H](C)CO)C[C@H]1C` was -2% (inactive); that for `Cc1noc(C)c1NC(=O)Nc1ccc2c(c1)CC(=O)N([C@@H](C)CO)C[C@H](C)[C@H](CN(C)S(=O)(=O)c1c(C)noc1C)O2` was -0.264% (inactive).

As to `C[C@@H]1CN([C@H](C)CO)C(=O)Cc2cc(NC(=O)C3CCCCC3)ccc2O[C@H]1CN(C)S(=O)(=O)c1ccc(Cl)cc1`, the caspase activation was -0.597% (inactive). Next, `Cc1noc(C)c1NC(=O)N(C)C[C@H]1OCCCC[C@H](C)Oc2ccc(NC(=O)Cc3ccccc3)cc2C(=O)N([C@H](C)CO)C[C@@H]1C`: -0.000815% (inactive). Next, `Cc1noc(C)c1S(=O)(=O)N(C)C[C@@H]1OCCCC[C@H](C)Oc2ccc(NC(=O)NC3CCCCC3)cc2C(=O)N([C@@H](C)CO)C[C@H]1C`: 2.87% (inactive). The value for `COc1cc(O)cc(OC)c1/C=N/NC(=O)c1ccccc1O` was -0.325% (inactive); that for `C[C@@H]1CCCCO[C@@H](CN(C)C(=O)Nc2cccc3ccccc23)[C@H](C)CN([C@@H](C)CO)C(=O)c2cc(NS(=O)(=O)c3ccccc3)ccc2O1` was 0.255% (inactive). Turning to `COc1ccc(S(=O)(=O)Nc2ccc3c(c2)C(=O)N([C@@H](C)CO)C[C@H](C)[C@@H](CN(C)C(=O)Nc2ccc4c(c2)OCO4)OCCCC[C@@H](C)O3)cc1`, the caspase activation is 0.557% (inactive). The value for `C[C@H]1CCCCO[C@@H](CN(C)Cc2ccc3c(c2)OCO3)[C@@H](C)CN([C@@H](C)CO)C(=O)c2cc(NC(=O)c3ccccc3)ccc2O1` was -0.254% (inactive). Next, `C[C@@H]1CN([C@@H](C)CO)C(=O)c2cc(NC(=O)Nc3ccccc3)ccc2O[C@H]1CN(C)S(=O)(=O)c1ccccc1`: -0.0866% (inactive); `C[C@@H]1CCCCO[C@H](CN(C)C(=O)Nc2cccc3ccccc23)[C@H](C)CN([C@@H](C)CO)C(=O)c2cc(NC(=O)CCCN(C)C)ccc2O1`: -0.756% (inactive); `COc1ccc(CN(C)C[C@@H]2OCCCC[C@H](C)Oc3ccc(NS(=O)(=O)c4ccc(F)cc4)cc3C(=O)N([C@@H](C)CO)C[C@@H]2C)cc1`: 0.494% (inactive). The value for `O=C(NO)c1cccc(C(=O)N/N=C/c2c[nH]c3ccccc23)c1` was -1.04% (inactive); that for `C[C@@H]1CN([C@@H](C)CO)C(=O)CCCn2nncc2CO[C@@H]1CN(C)S(=O)(=O)c1ccc(-c2ccccc2)cc1` was -0.179% (inactive); that for `Cc1ccc(S(=O)(=O)Nc2ccc3c(c2)C(=O)N([C@H](C)CO)C[C@H](C)[C@H](CN(C)C(=O)Nc2ccc4c(c2)OCO4)OCCCC[C@@H](C)O3)cc1` was -0.5% (inactive).

Consider `C[C@@H]1CCCCO[C@@H](CN(C)Cc2ccccc2)[C@H](C)CN([C@H](C)CO)C(=O)c2cc(NC(=O)Nc3cccc4ccccc34)ccc2O1`, for which the caspase activation is 1.29% (inactive).

As for `C[C@@H]1CCCCO[C@@H](CN(C)CC2CCCCC2)[C@H](C)CN([C@H](C)CO)C(=O)c2cc(NC(=O)C3CCCCC3)ccc2O1`, the caspase activation is 0.00789% (inactive). The value for `CC(C)NC(=O)Nc1ccc2c(c1)C(=O)N([C@H](C)CO)C[C@H](C)[C@@H](CN(C)Cc1ccc3c(c1)OCO3)OCCCC[C@H](C)O2` was -0.756% (inactive); that for `CNC[C@H]1OCCCC[C@@H](C)Oc2ccc(NS(C)(=O)=O)cc2C(=O)N([C@@H](C)CO)C[C@H]1C` was -0.624% (inactive). Next, `COc1ccc(S(=O)(=O)Nc2ccc3c(c2)C(=O)N([C@H](C)CO)C[C@@H](C)[C@H](CN(C)C(=O)c2ccncc2)OCCCC[C@@H](C)O3)cc1`: 0.262% (inactive). Next, `C[C@H]1CN([C@@H](C)CO)C(=O)CCCn2cc(nn2)CO[C@@H]1CN(C)S(=O)(=O)c1ccccc1C#N`: 0.483% (inactive); `C[C@H]1CN([C@@H](C)CO)C(=O)Cc2cc(NC(=O)CCCCCC(=O)Nc3ccccc3N)ccc2O[C@@H]1CN(C)Cc1ccncc1`: -0.722% (inactive); `CC(C)NC(=O)Nc1ccc2c(c1)C(=O)N([C@@H](C)CO)C[C@@H](C)[C@H](CN(C)Cc1ccc(Cl)c(Cl)c1)OCCCC[C@H](C)O2`: -1.26% (inactive). With `COc1ccc(NC(=O)N(C)C[C@H]2OCCCC[C@H](C)Oc3ccc(NC(=O)NC4CCCCC4)cc3C(=O)N([C@@H](C)CO)C[C@@H]2C)cc1`, the caspase activation was -0.198% (inactive).

Regarding `C[C@@H]1CN([C@H](C)CO)C(=O)c2cc(NC(=O)Cn3cnnn3)ccc2O[C@@H]1CN(C)C(=O)Nc1ccc2c(c1)OCO2`, the caspase activation is -0.00909% (inactive). Next, `C[C@H](CO)N1C[C@H](C)[C@@H](CN(C)CC2CC2)OCCCC[C@H](C)Oc2ccc(NC(=O)Cc3ccccc3)cc2C1=O`: 0.105% (inactive). `CCCN(C)C[C@@H]1OCCCC[C@@H](C)Oc2ccc(NC(=O)Nc3ccc(C(F)(F)F)cc3)cc2C(=O)N([C@H](C)CO)C[C@H]1C`: the caspase activation was 1.62% (inactive).

As to `C[C@H](CO)N1C[C@H](C)[C@@H](CN(C)Cc2ccncc2)Oc2ccc(NS(=O)(=O)c3ccc(Cl)cc3)cc2CC1=O`, the caspase activation is -1.19% (inactive).
